# Source: PubChem (The Scripps Research Institute Molecular Screening Center)
# M4 antag: antagonists of human muscarinic M4 receptor (CHRM4); CHO-hM4 cells, ACh EC80, Fluo-8 calcium fluorescence; P08173; actives 0.73% (n = 360,000); inhibition, % at 3 µM;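 active = inhibition above its plate's cutoff, the mean inhibition of sample wells plus 3 SD, cut at about 27% in these data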;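 also: 0% = acetylcholine EC80 with DMSO and 100% = DMSO without agonist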
# M5 antag: CHRM5 antagonism in calcium assay; AID 624040; actives 0.59% (n = 360,000); inhibition, % at 3 µM; CHO-hM5 cells, Fluo-8 calcium fluorescence, ACh EC80;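 active = inhibition above a per-plate cutoff, the mean of that plate's test compounds plus 3 SD, cut at about 27% in these data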;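 also: 0% = acetylcholine EC80 with DMSO and 100% = DMSO without agonist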
# Target sequence (P08912 whole entry, looked up): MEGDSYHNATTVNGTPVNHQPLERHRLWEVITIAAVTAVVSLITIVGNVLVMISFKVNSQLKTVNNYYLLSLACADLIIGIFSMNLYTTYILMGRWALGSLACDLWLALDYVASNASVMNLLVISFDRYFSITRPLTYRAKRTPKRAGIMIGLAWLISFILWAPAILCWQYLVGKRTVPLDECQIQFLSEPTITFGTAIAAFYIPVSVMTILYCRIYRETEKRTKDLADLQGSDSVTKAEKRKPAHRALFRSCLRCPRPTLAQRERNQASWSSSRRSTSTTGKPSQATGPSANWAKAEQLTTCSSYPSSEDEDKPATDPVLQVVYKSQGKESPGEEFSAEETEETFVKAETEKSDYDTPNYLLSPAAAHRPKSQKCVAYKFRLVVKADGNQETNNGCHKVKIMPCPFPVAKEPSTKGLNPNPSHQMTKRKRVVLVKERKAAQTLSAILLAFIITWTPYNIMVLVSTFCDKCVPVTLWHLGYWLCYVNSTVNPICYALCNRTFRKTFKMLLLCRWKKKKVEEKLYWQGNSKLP
# M5 PAM: CHRM5 positive allosteric modulation; P08912; CHO-K1 hM5, Fluo-8 calcium, ACh EC20 PAM; 0% = ACh EC20, 100% = ACh EC100; activation, % at 3 µM; actives 0.3% (n = 360,000);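 active = activation above the run cutoff, the mean activation of all test compounds plus 3 SD, cut at about 18% in these data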
#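 Assay system: CHO-K1 hM5 cells / Incubation: Fluo-8 loading 80 min at 37 °C plus 30 min room temperature / Technique: Fluo-8 calcium dye fluorescence, kinetic read / Repeats: single replicate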
# M5 ag: agonists of human muscarinic M5 receptor (CHRM5). actives 0.19% (n = 360,000). activation, % at 3 µM. P08912. AID 624037. CHO-K1 hM5 cells, Fluo-8 calcium fluorescence; 0% DMSO wells, 100% maximal acetylcholine response;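 active = activation above the run's mean over test compounds plus 3 SD, cut at about 23% in these data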;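 also: signal is peak over basal fluorescence ratio across the kinetic read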
# M4 PAM: positive allosteric modulators of human muscarinic M4 receptor. P08173. CHO-K1 hM4/Gqi5, Fluo-8 calcium fluorescence, ACh EC20; 0% = ACh EC20, 100% = maximal ACh. activation, % at 3 µM. actives 0.4% (n = 360,000). AID 624126;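 active = activation above its plate's cutoff, the mean activation of sample wells plus 3 SD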
# CHRM4 agonist: CHRM4 agonism in calcium assay; CHO-K1 hM4/Gqi5, Fluo-8 calcium fluorescence; vehicle 0%, full acetylcholine response 100%; activation, % at 3 µM; actives 0.14% (n = 360,000); AID 624127; P08173;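 active = activation above the run mean over all test wells plus 3 SD, cut at about 32% in these data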;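 also: peak over basal fluorescence ratio per well then scaled between controls; 0% = DMSO wells and 100% = acetylcholine at EC100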
# The depositor's hits bear a star. In the library only some 1.9% were active in any assay of this set; here they are far more common.
SMILES,M4 antag,M5 antag,M5 PAM,M5 ag,M4 PAM,CHRM4 agonist
CCC(C)c1ccccc1NC(=O)COC(=O)C1=COCCO1 (stereo unspecified),1,0,3,2,0,1
Cc1ccnc(Nc2nc(-c3ccccc3)cs2)c1,-4,-17,22*,10,-11,0
CC1CCCN(S(=O)(=O)c2ccc(Cl)s2)C1 (stereo unspecified),-22,6,19*,-5,1,-1
O=C(Nc1ccccc1)C(=O)Nc1ccc2c(c1)N(C(=O)C1CC1)CCC2,-12,-4,1,2,17*,7
CC(=O)c1c(N)c(C#N)c(C)n1-c1ccc(Br)cc1,-4,27*,35*,6,4,0
Cc1ccc(S(=O)(=O)N(C)C[C@H]2OCCCC[C@@H](C)Oc3ccc(N(C)C)cc3C(=O)N([C@H](C)CO)C[C@@H]2C)cc1,-4,-1,0,0,1,0
CC(C)NC(=O)C(C)Oc1ccc(S(=O)(=O)NCc2ccc3c(c2)OCO3)cc1 (stereo unspecified),4,14,-10,-3,-2,2
O=C(CN1CCN(C(=O)CNC(=O)c2ccc3c(c2)OCO3)CC1)Nc1ccccc1Cl,3,-6,2,3,-1,3
CSCC[C@H](NC(=O)N1CCn2c1nc1ccccc12)C(=O)NC1CC1,-5,5,0,-3,-4,1
CCOc1ccccc1N(CC(=O)NCCSc1ccccn1)S(=O)(=O)c1ccccc1,11,26,10,1,13,32*
COc1ccccc1N1CCNC(C)C1=O (stereo unspecified),-6,-1,8,-2,14*,0
CCOc1ccc2c(c1)c(N=O)c(O)n2C,3,3,20*,0,7,0
CCOC(=O)/C=c1/s/c(=C/c2ccc3cc(OC)ccc3c2)c(=O)n1CC(=O)NCc1ccc2c(c1)OCO2,-4,38*,-6,39*,1,2
CCOc1ccc(N(CC(=O)NCC2CCCO2)C(=O)CCC(=O)Nc2nccs2)cc1 (stereo unspecified),-10,-9,3,-3,6,1
CNc1ccccc1C(C)(C)c1cc(-c2ccc(F)cc2)no1,3,9,-4,0,-1,2
COc1ccc(NC(=O)c2c(Nc3ccccc3)sc(C(=O)c3ccc(F)cc3)c2N)cc1,13,28*,-15,4,-14,14
Cc1ccc(C(=O)O)cc1NC(=O)C1CCN(S(=O)(=O)c2ccc3c(c2)OCCO3)CC1,2,15,3,4,7,-1
COc1ccc(C(CNC(=O)C(C)Sc2ccccc2)N2CCOCC2)cc1 (stereo unspecified),-3,-4,8,0,0,1
COc1ccc(-c2nnc(OC)c3ccccc23)cc1,35*,4,-2,0,-15,1
CC1CCN(CCNC(=O)c2ccc3c(=O)n(Cc4ccc(Cl)cc4)c(=S)[nH]c3c2)CC1,29*,17,-15,2,-22,59*
Cc1cc(Cl)c(S(=O)(=O)N2CC(C)OC(C)C2)cc1OCC(N)=O (stereo unspecified),10,10,-5,0,-3,1
CN1c2ccccc2-c2nc3ccccc3n2C1c1cccs1 (stereo unspecified),-10,9,18*,-4,7,-2
Cc1ccc(S(=O)(=O)c2nnn3c2nc(NCCCN2CCCC2=O)c2ccccc23)cc1C,-2,15,-4,-7,1,5
O=S(=O)(Nc1ccc(Cc2ccncc2)cc1)c1ccc(Cl)c(Cl)c1,34*,7,-21,-7,-33,8
CCOC(=O)[C@H]1[C@H]2COc3ccccc3[C@@H]2N2C(=O)CNC(=O)[C@@]12C,2,10,1,3,10,0
SMILES,M4 antag,M5 antag,M5 PAM,M5 ag,M4 PAM,CHRM4 agonist
CCOc1ccc(NS(=O)(=O)c2ccc(NC(=S)NC(=O)C(C)C)cc2)cc1,0,6,1,12,0,7
CC(=O)Nc1ccc(C(=O)Nc2cc(C)on2)cc1,28*,0,-2,-2,-13,-1
O=C(C[C@@H]1C/C=C/CC[C@@H](Cc2ccc(F)cc2)C(=O)O[C@@H](c2ccccc2)CNC1=O)NCCO,8,31*,-26,1,-4,10
O=C(NC1CCCC1)C(c1ccccc1)n1c(-c2cccs2)nc2ccccc21 (stereo unspecified),6,7,0,-4,10,0
COc1ccc(OCC(=O)N/N=C/c2ccc(N(C)C)cc2)cc1,-3,20,-4,-2,22*,1
COC(=O)C1=C(C)NC(C)=C(C(=O)OC)C1c1ccc(NC(C)=O)cc1,2,14,-16,44*,10,2
CC1([N+](=O)[O-])COC2(OC1)C(=O)Nc1ccccc12 (stereo unspecified),48*,8,0,-3,-18,0
O=S(=O)(Nc1cccc2cccnc12)c1ccccc1,42*,15,1,-2,-9,2
CCC1(c2ccc(F)cc2)NC(=O)N(CC(=O)N2c3ccccc3CC2C)C1=O (stereo unspecified),-6,0,1,29*,1,18
O=C(COC(=O)Cc1ccc(F)cc1)Nc1ccc(Cl)cn1,-5,-4,1,-1,1,0
CCOC(=O)C1CCCN(C(=O)Cn2nc(C)c3c(C)n(-c4ccccc4)nc3c2=O)C1 (stereo unspecified),0,2,13,-2,17*,1
c1ccc(-c2csc3ncnc(NCC4COc5ccccc5O4)c23)cc1 (stereo unspecified),38*,38*,-16,-4,-10,5
CCOc1ccc(NC(=O)CN2C(=O)NC(C)(c3ccc(OC(F)F)cc3)C2=O)cc1 (stereo unspecified),11,20,2,17,-10,51*
CSc1cccc(CN2CCC(Oc3cccc(C(=O)N4CCCC4)c3)CC2)c1,-3,28*,-15,-8,-11,4
N#Cc1ccc(NC(=O)Cn2cnc(S(=O)(=O)N3CCOCC3)c2)cc1,1,4,0,-2,6,1
O=C(c1cc(S(=O)(=O)NCc2ccco2)ccc1Br)N1CCOCC1,-2,1,6,2,2,0
CN(C)CCCn1c(=O)n(C2CCCCC2)c(=O)c2c3c(sc21)CCCCC3,1,9,3,1,9,2
O=c1c(-c2ccco2)[n+]([O-])c2ccccc2n1OCc1c(F)cccc1F,-13,-15,19*,9,0,5
CC(=O)N1CCN(C23CC4CC(CC(C4)C2)C3)CC1,1,2,-2,-1,-1,0
C/C(=N\Nc1nnc(-c2ccccc2)c(-c2ccccc2)n1)c1cccc([N+](=O)[O-])c1,-7,0,2,3,-3,0
